ChEMBL document CHEMBL4014335, “Activation of Phenyl 4-(2-Oxo-3-alkylimidazolidin-1-yl)benzenesulfonates Prodrugs by CYP1A1 as New Antimitotics Targeting Breast Cancer Cells” (J Med Chem, 2017)

Assays:
HT-29 = assay: Antiproliferative activity against human HT-29 cells after 48 hrs by SRB assay; type: functional, cell-based; details: HT-29, 48 h
Method in brief: (§1)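 SRB assay run as in the NCI screen with slight modifications. Seeding: HT-29 5.0 x 10^3, M21 3.5 x 10^3, MCF7 7.5 x 10^3 cells; cells preincubated 24 h. Drug in DMSO added at 0.75 to 1.0 x 10^5 nM for 48 h. TCA fixation, sulforhodamine B staining, absorbance 530-565 nm. At least two experiments in triplicate; runs accepted only when relative SD < 10%.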

M21 = assay: Antiproliferative activity against human M21 cells after 48 hrs by SRB assay; type: functional, cell-based; details: M21, 48 h; method in brief: as §1
MCF7 [1] = assay: Antiproliferative activity against human MCF7 cells after 48 hrs by SRB assay; type: functional, cell-based; details: MCF7, 48 h; method in brief: as §1
[2] = Selectivity ratio of IC50 for human HT-29 cells to IC50 for human MCF7 cells; type: functional
Method in brief: (§2)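 Ratio is IC50 in reference line over IC50 in sensitive line. […] Cells in DMEM with 5% calf serum at 37 °C. At least two experiments, triplicate cultures; assay accepted when relative SD < 10%.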

[3] = Selectivity ratio of IC50 for human M21 cells to IC50 for human MCF7 cells; type: functional; method in brief: as §2
MDA-MB-231 = assay: Antiproliferative activity against ER/PR/HER2 deficient human MDA-MB-231 cells after 72 hrs by SRB assay; type: functional, cell-based; details: MDA-MB-231, 72 h
Method in brief: (§3)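 SRB antiproliferative assay (modified NCI protocol). Cells seeded per well (SK-BR-3, MDA-MB-231, T47D, HT-1080, HT-1080 CYP1A1 and empty-vector: 3.0 x 10^3; MDA-MB-468: 5.0 x 10^3; MCF7: 7.5 x 10^3), preincubated 24 h. DMSO-solubilized drug added at 0.75 to 1.0 x 10^5 nM, then 72 h. Fixed with cold 10% TCA, stained with 0.1% sulforhodamine B, absorbance read at 530-565 nm. At least two experiments, triplicate cultures.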

MDA-MB-468 = assay: Antiproliferative activity against ER/PR/HER2 deficient human MDA-MB-468 cells after 72 hrs by SRB assay; type: functional, cell-based; details: MDA-MB-468, 72 h; method in brief: as §3
T47D = assay: Antiproliferative activity against ER/PR/HER2 expressing human T47D cells after 72 hrs by SRB assay; type: functional, cell-based; method in brief: as §3
SK-BR-3 = assay: Antiproliferative activity against ER/PR deficient and HER2 expressing human SKBR3 cells after 72 hrs by SRB assay; type: functional, cell-based; details: SK-BR-3, 72 h; method in brief: as §3
MCF7 [4] = assay: Antiproliferative activity against human MCF7 cells after 72 hrs by SRB assay; type: functional, cell-based; details: MCF7, 72 h; method in brief: as §3
[5] = Selectivity ratio of IC50 for ER/PR/HER2 deficient human MDA-MB-231 cells to IC50 for ER/PR/HER2 deficient human MDA-MB-468 cells; type: functional; method in brief: as §2
[6] = Selectivity ratio of IC50 for ER/PR/HER2 deficient human MDA-MB-231 cells to IC50 for ER/PR/HER2 expressing human T47D cells; type: functional; method in brief: as §2
[7] = Selectivity ratio of IC50 for ER/PR/HER2 deficient human MDA-MB-231 cells to IC50 for ER/PR deficient and HER2 expressing human SKBR3 cells; type: functional; method in brief: as §2
[8] = Selectivity ratio of IC50 for ER/PR/HER2 deficient human MDA-MB-231 cells to IC50 for human MCF7 cells; type: functional; method in brief: as §2
Cytochrome P450 1A1 [9] = target: T1, Cytochrome P450 1A1 (Homo sapiens, UniProt P04798); assay: Prodrug activation assessed as human supersomes CYP1A1-mediated 3,4,5-trimethoxyphenyl 4-(2-oxoimidazolidin-1-yl)benzenesulfonate formation after 4 hrs by HPLC-MS analysis; type: ADME; details: recombinant enzyme
T1 sequence (P04798 whole entry): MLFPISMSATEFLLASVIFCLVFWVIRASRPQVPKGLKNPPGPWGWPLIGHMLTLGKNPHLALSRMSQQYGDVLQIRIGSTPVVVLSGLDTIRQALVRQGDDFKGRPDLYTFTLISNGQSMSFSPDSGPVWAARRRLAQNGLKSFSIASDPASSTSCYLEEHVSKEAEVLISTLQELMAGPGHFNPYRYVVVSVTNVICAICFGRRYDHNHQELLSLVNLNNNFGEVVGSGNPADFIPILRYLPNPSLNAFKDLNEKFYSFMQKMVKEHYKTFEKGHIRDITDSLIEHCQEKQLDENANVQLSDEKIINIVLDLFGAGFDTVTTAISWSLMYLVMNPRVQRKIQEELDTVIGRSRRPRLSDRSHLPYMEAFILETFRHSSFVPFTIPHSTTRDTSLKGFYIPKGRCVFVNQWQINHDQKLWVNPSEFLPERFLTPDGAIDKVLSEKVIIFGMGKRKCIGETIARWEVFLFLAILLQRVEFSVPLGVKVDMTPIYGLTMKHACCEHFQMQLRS

Cytochrome P450 1A1 [10] = target: T1, Cytochrome P450 1A1; assay: Prodrug activation assessed as time required for human supersomes CYP1A1-mediated 3,4,5-trimethoxyphenyl 4-(2-oxoimidazolidin-1-yl)benzenesulfonate formation after 4 hrs by HPLC-MS analysis; type: ADME; details: recombinant enzyme
Cytochrome P450 1A1 [11] = target: T1, Cytochrome P450 1A1; assay: Inhibition of human supersomes CYP1A1-mediated 7-ethoxyresorufin conversion to fluorescent resorufin preincubated with 7-ethoxyresorufin for 5 mins followed by addition of NADPH regenerating system measured for 15 mins by EROD assay; type: ADME
Method in brief: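 EROD assay with human CYP1A1 supersomes containing reductase, in potassium phosphate buffer. Drug final 32–31 600 nM and 7-ethoxyresorufin 94–3 000 nM, with 0.35% DMSO, preincubated 5 min at 37 °C. Reaction started with NADPH-regenerating system and 0.15 pmol CYP1A1 in 150 µL. Initial velocity taken from 1–5 min; Vmax and Km from Lineweaver-Burk plot.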

HT-1080 [12] = assay: Antiproliferative activity against human wild type HT1080 cells after 72 hrs by SRB assay; type: functional, cell-based; details: HT-1080, 72 h; method in brief: as §3
HT-1080 [13] = assay: Antiproliferative activity against human HT1080 cells transfected with pCMV6-AC empty plasmid after 72 hrs by SRB assay; type: functional, cell-based; details: HT-1080, 72 h; method in brief: as §3
HT-1080 [14] = assay: Antiproliferative activity against human HT1080 cells transfected with CYP1A1 after 72 hrs by SRB assay; type: functional, cell-based; details: HT-1080, 72 h; method in brief: as §3
HT-1080 [15] = assay: Selectivity ratio of IC50 for HT1080 cells transfected with pCMV6-AC empty plasmid to IC50 for human HT1080 cells transfected with CYP1A1; type: functional
Method in brief: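 Ratio is IC50 (HT-1080 empty vector) over IC50 (HT-1080 CYP1A1). Both lines stably transfected (pCMV6-AC plasmids) and kept under G418 selection, seeded at 3.0 x 10^3 cells. IC50s from SRB antiproliferative assay.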

Cytochrome P450 1A1 [16] = target: T1, Cytochrome P450 1A1; assay: Prodrug conversion assessed as human supersomes CYP1A1-mediated 3,5-dimethoxyphenyl 4-(2-oxoimidazolidin-1-yl)benzenesulfonate formation after 4 hrs by HPLC-MS analysis; type: ADME; details: recombinant enzyme

Structure (SMILES)	IC50 (HT-29) [nM]	IC50 (M21) [nM]	IC50 (MCF7 [1]) [nM]	Ratio IC50 [2]	Ratio IC50 [3]	IC50 (MDA-MB-231) [nM]	IC50 (MDA-MB-468) [nM]	IC50 (T47D) [nM]	IC50 (SK-BR-3) [nM]	IC50 (MCF7 [4]) [nM]	Ratio IC50 [5]	Ratio IC50 [6]	Ratio IC50 [7]	Ratio IC50 [8]	Drug metabolism (Cytochrome P450 1A1 [9])	Time (Cytochrome P450 1A1 [10]) [min]	IC50 (HT-1080 [12]) [nM]	IC50 (HT-1080 [13]) [nM]	IC50 (HT-1080 [14]) [nM]	Ratio IC50 (HT-1080 [15])	further results
CCCCN1CCN(c2ccc(S(=O)(=O)Oc3cc(OC)cc(OC)c3)cc2)C1=O	36000	> 100000	19	1900	>5300	> 100000	160	240	52	35	>630	>420	>1900	>2900	Metabolite_Notdetected	15	29000	81000	31	2600	Ki (Cytochrome P450 1A1 [11]; read-out: Ki): 490 nM; Drug metabolism (Cytochrome P450 1A1 [16]): Metabolite_Detected
COc1cc(OC)cc(OS(=O)(=O)c2ccc(N3CCNC3=O)cc2)c1	–	–	–	–	–	10	6.5	8.7	5.5	4	1.5	1.1	1.8	2.5	–	–	5.4	4.2	2.3	1.8	Ki (Cytochrome P450 1A1 [11]): Not Active
CCCN1CCN(c2ccc(S(=O)(=O)Oc3cc(OC)c(OC)c(OC)c3)cc2)C1=O	5600	3900	49	110	80	6000	26	49	5	18	240	130	1300	340	Metabolite_Detected	15	6700	82000	16	5100	Ki (Cytochrome P450 1A1 [11]; read-out: Ki): 240 nM
